Experimental data as given in PubChem BioAssay AID623962 (The Scripps Research Institute Molecular Screening Center, 2012).
“And” between values parts separate entries of the source, which are not always exact repeats. Identical values can stand only once. The source made the active and inactive calls.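 Rule for the calls: active = mean inhibition at 10 µM of 50% or more; inactive = mean inhibition at 10 µM below 50%.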

These compounds were tested on Huh-7.5 HCV Rluc replicon, luciferase luminescence, 72 h (assay: HCV RNA replication inhibitors in Huh-7.5 cells – cell-based, luminescence, Renilla luciferase replicon, orthogonal assay for HCV NS3 helicase inhibitor project, late-stage follow-up (AID 623962)). Details: at 10 µM; active compounds read high.
How it was run: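 Test system – Huh-7.5 human hepatoma cells with HCV replicon–Renilla luciferase fusion · Doses – single dose, 10 µM final, 0.5% DMSO final · Times – 4-5 h attachment, 72 h compound exposure at 37 °C · Signal – Renilla luciferase luminescence of lysed cells · Measure – % replication inhibition versus DMSO-treated cells · Controls – DMSO-only wells as reference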

SMILES	inhibition
Cc1ccc2nc(-c3ccc4nc(-c5ccc(NC(=O)c6cccc(C(F)(F)F)c6F)cc5)sc4c3)sc2c1S(=O)(=O)O	48% (inactive)
O=C(Nc1nc2ccc(Br)cc2s1)c1ccc2ncsc2c1	25% (inactive)
Cc1ccc2nc(-c3ccc4nc(-c5ccc(NC(=O)c6cccc(Cl)c6)cc5)sc4c3)sc2c1S(=O)(=O)O	54%
Cc1ccc2nc(-c3ccc(NC(=O)c4ccc(NS(=O)(=O)c5ccccc5)cc4)cc3)sc2c1S(=O)(=O)O	-73% (inactive)
Cc1ccc2nc(-c3ccc4nc(-c5ccc6nc(-c7ccc(N)cc7)sc6c5)sc4c3)sc2c1S(=O)(=O)O (tested in a mixture with another compound)	0% (inactive)
Cc1ccc2nc(-c3ccc4nc(-c5ccc(NC(=O)c6ccc7nc(-c8ccc(N)cc8)sc7c6)cc5)sc4c3)sc2c1S(=O)(=O)O	37% (inactive)
Cc1ccc2nc(-c3ccc4nc(-c5ccc(NC(=O)c6ccc(C(F)(F)F)cc6)cc5)sc4c3)sc2c1S(=O)(=O)O	44% (inactive)
Cc1ccc2nc(-c3ccc4nc(-c5ccc(NC(=O)c6ccc(Br)cc6)cc5)sc4c3)sc2c1S(=O)(=O)O	7% (inactive)
Cc1ccc2c(sc(-c3ccc4c(c3)sc(-c3ccc5c(c3)sc(-c3ccc(N(C)C)cc3)[n+]5C)[n+]4C)[n+]2C)c1S(=O)(=O)O (tested in a mixture with another compound)	-16% (inactive)
Cc1ccc2nc(-c3ccc4nc(-c5ccc(NC(=O)c6ccc(NC(=O)OCC7c8ccccc8-c8ccccc87)cc6)cc5)sc4c3)sc2c1S(=O)(=O)O	57%
Cc1ccc2nc(-c3ccc4nc(-c5ccc(NC(=O)c6cccnc6)cc5)sc4c3)sc2c1S(=O)(=O)O	51%
COc1ccc(NC(=O)Nc2ccc(-c3nc4ccc(-c5nc6ccc(C)c(S(=O)(=O)O)c6s5)cc4s3)cc2)cc1	21% (inactive)
Cc1ccc2nc(-c3ccc4nc(-c5ccc(NC(=O)c6cc(F)ccc6C(F)(F)F)cc5)sc4c3)sc2c1S(=O)(=O)O	61%
Cc1ccc2nc(-c3ccc4nc(-c5ccc(NC(=O)c6ccc(N)cc6)cc5)sc4c3)sc2c1S(=O)(=O)O	33% (inactive)
Cc1ccc2nc(-c3ccc4nc(-c5ccc(NC(=O)c6ccc7nc(-c8ccc(NC(=O)OCC9c%10ccccc%10-c%10ccccc%109)cc8)sc7c6)cc5)sc4c3)sc2c1S(=O)(=O)O	42% (inactive) and 44% (inactive)
Cc1ccc2nc(-c3ccc4nc(-c5ccc(N(C)C(=O)c6ccc7ccccc7c6)cc5)sc4c3)sc2c1S(=O)(=O)O	24% (inactive)
Cc1ccc2nc(-c3ccc4nc(-c5ccc(NC(=O)c6ccc(F)cc6)cc5)sc4c3)sc2c1S(=O)(=O)O	50%
Cc1ccc2nc(-c3ccc4nc(-c5ccc(NC(=O)c6cccc(C(F)(F)F)c6)cc5)sc4c3)sc2c1S(=O)(=O)O	41% (inactive)
Cc1ccc2nc(-c3ccc4nc(-c5ccc(NC(=O)c6cc(C(F)(F)F)ccc6F)cc5)sc4c3)sc2c1S(=O)(=O)O	39% (inactive)
